Assay results as given in ChEMBL document CHEMBL3808334, “Synthesis and in vitro evaluation of novel triazine analogues as anticancer agents and their interaction studies with bovine serum albumin” (Eur J Med Chem, 2016).

Tests used:
Format in all cases: functional
[1] = Growth inhibition of human Hs 578T cells assessed as cell growth at 10^-5 M incubated for 48 hrs by sulforhodamine B assay; settings: read-out: Activity
[2] = system: HT-29; assay: Growth inhibition of human HT-29 cells incubated for 48 hrs by sulforhodamine B assay; settings: HT-29, 48 h
Method in brief: (§1)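 Cells were plated at 5,000–40,000 per well according to doubling time and preincubated 24 h at 37 °C in 5% CO2; time-zero plates were then TCA-fixed. Five concentrations (10-fold or ½-log dilutions, DMSO stock) were incubated 48 h. Cells were TCA-fixed, stained with 0.4% SRB and read at 515 nm. GI50 was taken where [(Ti−Tz)/(C−Tz)]×100 = 50.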

[3] = system: U-251; assay: Growth inhibition of human U251 cells assessed as cell growth at 10^-6 M incubated for 48 hrs by sulforhodamine B assay; settings: U-251, 48 h, read-out: Activity
[4] = Growth inhibition of human SF295 cells assessed as cell growth at 10^-8 M incubated for 48 hrs by sulforhodamine B assay; settings: SF-295, 48 h, read-out: Activity
[5] = Growth inhibition of human MOLT4 cells assessed as cell growth at 10^-5 M incubated for 48 hrs by sulforhodamine B assay; settings: MOLT-4, 48 h, read-out: Activity
[6] = system: M14; assay: Growth inhibition of human M14 cells assessed as cell growth at 10^-5 M incubated for 48 hrs by sulforhodamine B assay; settings: M14, 48 h, read-out: Activity
[7] = Growth inhibition of human UACC62 cells assessed as cell growth at 10^-6 M incubated for 48 hrs by sulforhodamine B assay; settings: UACC-62, 48 h, read-out: Activity
[8] = system: MDA-MB-231; assay: Growth inhibition of human MDA-MB-231 cells assessed as cell growth at 10^-4 M incubated for 48 hrs by sulforhodamine B assay; settings: MDA-MB-231, 48 h, read-out: Activity
[9] = Growth inhibition of human HCC2998 cells assessed as cell growth at 10^-4 M incubated for 48 hrs by sulforhodamine B assay; settings: HCC 2998, 48 h, read-out: Activity
[10] = Growth inhibition of human DU145 cells assessed as cell growth at 10^-4 M incubated for 48 hrs by sulforhodamine B assay; settings: DU-145, 48 h, read-out: Activity
Method in brief: (§2)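 Cells seeded at 5,000–40,000/well according to doubling time and preincubated 24 h at 37 °C, 5% CO2. Time-zero plates were TCA-fixed. DMSO concentrate was diluted in medium with 50 µg/ml gentamicin to give five concentrations (10-fold or ½ log steps), then exposed 48 h. Cells were TCA-fixed, stained with 0.4% SRB and read at 515 nm. Percent growth was taken against time-zero and control; GI50, TGI and LC50 derived.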

[11] = system: 786-0; assay: Growth inhibition of human 786-0 cells assessed as cell growth at 10^-6 M incubated for 48 hrs by sulforhodamine B assay; settings: 786-0, 48 h, read-out: Activity
Method in brief: (§3)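 Five-dose assay: five concentrations from 10-fold or ½-log serial dilutions. Cells are plated at 5,000–40,000 per well according to doubling time, grown 24 h, then exposed 48 h at 37 °C, 5% CO₂. Fixed with cold 50% TCA (final addition) for 60 min at 4 °C and stained with 0.4% SRB in 1% acetic acid. Bound dye is solubilized in 10 mM Tris base and read at 515 nm. GI₅₀ is where [(Ti−Tz)/(C−Tz)]×100 = 50, with a time-zero plate as Tz.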

[12] = system: K562; assay: Growth inhibition of human K562 cells assessed as cell growth at 10^-4 M incubated for 48 hrs by sulforhodamine B assay; settings: K562, 48 h, read-out: Activity
[13] = system: MDA-MB-231; assay: Growth inhibition of human MDA-MB-231 cells assessed as cell growth at 10^-7 M incubated for 48 hrs by sulforhodamine B assay; settings: MDA-MB-231, 48 h, read-out: Activity
[14] = Growth inhibition of human SNB75 cells assessed as cell growth at 10^-7 M incubated for 48 hrs by sulforhodamine B assay; settings: SNB-75, 48 h, read-out: Activity
[15] = Growth inhibition of human HOP62 cells assessed as cell growth at 10^-6 M incubated for 48 hrs by sulforhodamine B assay; settings: HOP-62, 48 h, read-out: Activity
[16] = Growth inhibition of human DU145 cells assessed as cell growth at 10^-8 M incubated for 48 hrs by sulforhodamine B assay; settings: DU-145, 48 h, read-out: Activity; method in brief: as §2
[17] = Growth inhibition of human TK10 cells assessed as cell growth at 10 uM incubated for 48 hrs by sulforhodamine B assay; settings: TK-10, 48 h, read-out: Activity
[18] = system: NCI-H23; assay: Growth inhibition of human NCI-H23 cells assessed as cell growth at 10^-5 M incubated for 48 hrs by sulforhodamine B assay; settings: NCI-H23, 48 h, read-out: Activity
[19] = Growth inhibition of human SNB19 cells assessed as cell growth at 10^-4 M incubated for 48 hrs by sulforhodamine B assay; settings: SNB-19, 48 h, read-out: Activity
[20] = Growth inhibition of human SKOV3 cells assessed as cell growth at 10^-5 M incubated for 48 hrs by sulforhodamine B assay; settings: SK-OV-3, 48 h, read-out: Activity
[21] = Growth inhibition of human TK10 cells assessed as cell growth at 10^-7 M incubated for 48 hrs by sulforhodamine B assay; settings: TK-10, 48 h, read-out: Activity
[22] = system: ACHN; assay: Growth inhibition of human ACHN cells assessed as cell growth at 10^-5 M incubated for 48 hrs by sulforhodamine B assay; settings: read-out: Activity; method in brief: as §3
[23] = system: NCI-H522; assay: Growth inhibition of human NCI-H522 cells assessed as cell growth at 10^-7 M incubated for 48 hrs by sulforhodamine B assay; settings: NCI-H522, 48 h, read-out: Activity
[24] = Growth inhibition of human CNS cancer cells incubated for 48 hrs by sulforhodamine B assay; settings: Cancer cell lines; for CC50: read-out: LC50 (the source's name); method in brief: as §3
[25] = Growth inhibition of human DU145 cells incubated for 48 hrs by sulforhodamine B assay; settings: DU-145, 48 h; for CC50: read-out: pLC50 (the source's name) (converted); method in brief: as §2
[26] = Growth inhibition of human SW620 cells assessed as cell growth at 10^-4 M incubated for 48 hrs by sulforhodamine B assay; settings: SW-620, 48 h, read-out: Activity
[27] = system: 786-0; assay: Growth inhibition of human 786-0 cells assessed as cell growth at 10^-5 M incubated for 48 hrs by sulforhodamine B assay; settings: 786-0, 48 h, read-out: Activity; method in brief: as §3
[28] = system: SK-MEL-5; assay: Growth inhibition of human SK-MEL-5 cells incubated for 48 hrs by sulforhodamine B assay; settings: SK-MEL-5, 48 h; method in brief: as §1
[29] = read-out: LC50 (the source's name)
[30] = read-out: pLC50 (the source's name) (converted)

c1ccc(-c2nc(Nc3ccc(-c4nc5ccccc5[nH]4)cc3)nc(N3CCOCC3)n2)cc1
growth at 10 µM [1]: -22%
GI50 ([2]; read-out: GI50): 645 nM
CC50 [2, 29]: 6450 nM
TGI ([2]; read-out: TGI): 2190 nM
GI50 ([2]; read-out: pGI50 (converted)): 646 nM
CC50 [2, 30]: 6460 nM
TGI ([2]; read-out: pTGI (converted)): 2190 nM
growth at 1 µM [3]: 28%
growth at 0.01 µM [4]: 94%
growth at 10 µM [5]: -53%
growth at 10 µM [6]: -80%
growth at 1 µM [7]: 84%
growth at 100 µM [8]: -60%
growth at 100 µM [9]: -48%
growth at 100 µM [10]: -100%
growth at 1 µM [11]: 9%
growth at 100 µM [12]: -55%
growth at 0.1 µM [13]: 86%
growth at 0.1 µM [14]: 96%
growth at 1 µM [15]: 89%
growth at 0.01 µM [16]: 99%
growth at 10 µM [17]: -58.1%
growth at 10 µM [18]: -44%
growth at 100 µM [19]: -48%
growth at 10 µM [20]: -62%
growth at 0.1 µM [21]: 106%
growth at 10 µM [22]: -82%
growth at 0.1 µM [23]: 101%
GI50 [24]: 1410 nM
TGI [24]: 3040 nM
CC50 [24]: 5980 nM
LC50 (50% net cell kill) [25]: 5120 nM
GI50 ([25]; read-out: GI50): 1210 nM
TGI ([25]; read-out: TGI): 2490 nM
GI50 ([25]; read-out: pGI50 (converted)): 1200 nM
CC50 [25]: 5130 nM
TGI ([25]; read-out: pTGI (converted)): 2510 nM
growth at 100 µM [26]: -84%
growth at 10 µM [27]: -88%
GI50 ([28]; read-out: GI50): 1690 nM
CC50 [28, 29]: 5900 nM
TGI ([28]; read-out: TGI): 3150 nM
GI50 ([28]; read-out: pGI50 (converted)): 1700 nM
CC50 [28, 30]: 5890 nM
TGI ([28]; read-out: pTGI (converted)): 3160 nM

Clc1ccc(-c2nc(Nc3ccc(-c4nc5ccccc5[nH]4)cc3)nc(N3CCOCC3)n2)cc1
growth at 10 µM [1]: -47%
GI50 ([2]; read-out: GI50): 228 nM
TGI ([2]; read-out: TGI): 523 nM
GI50 ([2]; read-out: pGI50 (converted)): 229 nM
TGI ([2]; read-out: pTGI (converted)): 525 nM
growth at 1 µM [3]: -56%
growth at 0.01 µM [4]: 97%
growth at 10 µM [5]: -72%
growth at 10 µM [6]: -85%
growth at 1 µM [7]: -53%
growth at 100 µM [8]: -22%
growth at 100 µM [9]: 2%
growth at 100 µM [10]: -63%
growth at 1 µM [11]: -78%
growth at 100 µM [12]: -29%
growth at 0.1 µM [13]: 92%
growth at 0.1 µM [14]: 79%
growth at 1 µM [15]: 72%
growth at 0.01 µM [16]: 101%
growth at 10 µM [17]: -94.4%
growth at 10 µM [18]: -66%
growth at 100 µM [19]: 1%
growth at 10 µM [20]: -96%
growth at 0.1 µM [21]: 92%
growth at 10 µM [22]: -87%
growth at 0.1 µM [23]: 95%
GI50 [24]: 770 nM
TGI [24]: 1920 nM
CC50 [24]: > 100000 nM
LC50 (50% net cell kill) [25]: 4330 nM
GI50 ([25]; read-out: GI50): 452 nM
TGI ([25]; read-out: TGI): 1640 nM
GI50 ([25]; read-out: pGI50 (converted)): 447 nM
CC50 [25]: 4370 nM
TGI ([25]; read-out: pTGI (converted)): 1660 nM
growth at 100 µM [26]: -63%
growth at 10 µM [27]: -87%
GI50 ([28]; read-out: GI50): 1690 nM
CC50 [28, 29]: 5790 nM
TGI ([28]; read-out: TGI): 3130 nM
GI50 ([28]; read-out: pGI50 (converted)): 1700 nM
CC50 [28, 30]: 5750 nM
TGI ([28]; read-out: pTGI (converted)): 3160 nM
